Laboratory results published in ChEMBL document CHEMBL1128519, “Semisynthetic chemical modification of the antifungal lipopeptide echinocandin B (ECB): structure-activity studies of the lipophilic and geometric parameters of polyarylated acyl analogs of ECB” (J Med Chem, 1995).
≈ marks a conversion by molar mass, not a printed value. Numbered stars: 1 amine (or outer) side, 2 acyl side, 3 side chain; on linkers, the order of the positions; unused ones are H or OH. Bridge positions count the residues as written; N and C are the ends. Square brackets hold non-standard residues; d marks the D form. Peptide text beside a SMILES is read from it. * marks the point of attachment. Orn(4R-OH,5R-OH) = O=C([C@H](C[C@@H](O)[C@@H](O)N[*:3])N[*:1])[*:2]; hTyr(3S-OH,4S-OH) = N[C@H](C(=O)O)[C@H](O)[C@@H](O)c1ccc(O)cc1; Pro(3S-OH,4S-Me) = C[C@H]1CN[C@H](C(=O)O)[C@H]1O; X25 = CCCCCCCCCCCCC(Oc1ccc(-c2ccccc2)cc1)C(=O)*; X18 = O=C(c1ccc(C#Cc2ccc(-c3ccccc3)cc2)cc1)*; X11 = CCC(CC)COc1ccc(-c2ccc(C(=O)*)cc2)cc1; X13 = O=C(CCCCCCCCCCOc1ccc(-c2ccccc2)cc1)*; X22 = O=C(c1ccc(-c2ccc(OCC3CCCC3)cc2)cc1)*; X24 = CCCCC(Oc1ccc(-c2ccccc2)cc1)C(=O)*; X10 = CCCCc1ccc(COc2ccc(C(=O)*)cc2)cc1; X21 = CCCCOc1ccc(-c2ccc(C(=O)*)cc2)cc1; X26 = CCCCOc1ccc(Cc2ccc(C(=O)*)cc2)cc1; X28 = CCCCOc1ccc(Oc2ccc(C(=O)*)cc2)cc1; X23 = O=C(CCCCCOc1ccc(-c2ccccc2)cc1)*; X27 = CCCCCCCCCCOc1cc2ccccc2cc1C(=O)*; X12 = CCCCCCCCCCOCCOc1ccc(C(=O)*)cc1; X15 = CCCCCCOc1ccc2cc(C(=O)*)ccc2c1; X19 = CCCCCCCCOCCOc1ccc(C(=O)*)cc1; X30 = CCCCCCOc1cc2ccccc2cc1C(=O)*; Hyp = O=C(O)[C@@H]1C[C@@H](O)CN1; X29 = CCCCCOCCOc1ccc(C(=O)*)cc1

Assays:
Candida albicans [1] = assay: Antifungal activity against Candida albicans; format: functional
Method in brief: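 Broth microdilution, C. albicans A26 (ATCC 62342) grown on Sabouraud dextrose agar at 35 °C; inoculum 1 × 10^5 conidia/mL in antibiotic 3 broth. Compounds dissolved at 1.0 mg/mL in methanol, 2-fold serial dilutions from 80 µg/mL, duplicate. Read after 48 h at 35 °C. MIC = lowest concentration completely inhibiting visible growth.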

[2] = molecular target: Beta-1,3-glucan synthase (Candida albicans) (UniProt O13428); assay: In vitro inhibition of glucan synthase obtained from Candida albicans at a concentration of 10 ug/mL.
Method in brief: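 Purified, solubilized β-(1,3)-D-glucan synthase prepared from C. albicans. Percent inhibition measured at 10 µg/mL compound, single determination.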

Candida albicans [3] = assay: In vivo antifungal activity administered intraperitoneally against Candida albicans infections in mice.; format: functional; conditions: ip
Method in brief: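 Male ICR mice (18-20 g), X-irradiated with 400 r 24 h before iv tail-vein infection with 2 × 10^6 C. albicans A26 cells in saline. Compounds suspended in β-cyclodextrin, given parenterally at 0, 4, 24 and 48 h post-infection. 10 mice per dose, top dose 10 mg/kg with 2-fold dilutions down to 0.039 mg/kg. 7-day survival; ED50 by Reed-Muench.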

Beta-1,3-glucan synthase (Candida albicans), sequence (O13428 as listed by the source): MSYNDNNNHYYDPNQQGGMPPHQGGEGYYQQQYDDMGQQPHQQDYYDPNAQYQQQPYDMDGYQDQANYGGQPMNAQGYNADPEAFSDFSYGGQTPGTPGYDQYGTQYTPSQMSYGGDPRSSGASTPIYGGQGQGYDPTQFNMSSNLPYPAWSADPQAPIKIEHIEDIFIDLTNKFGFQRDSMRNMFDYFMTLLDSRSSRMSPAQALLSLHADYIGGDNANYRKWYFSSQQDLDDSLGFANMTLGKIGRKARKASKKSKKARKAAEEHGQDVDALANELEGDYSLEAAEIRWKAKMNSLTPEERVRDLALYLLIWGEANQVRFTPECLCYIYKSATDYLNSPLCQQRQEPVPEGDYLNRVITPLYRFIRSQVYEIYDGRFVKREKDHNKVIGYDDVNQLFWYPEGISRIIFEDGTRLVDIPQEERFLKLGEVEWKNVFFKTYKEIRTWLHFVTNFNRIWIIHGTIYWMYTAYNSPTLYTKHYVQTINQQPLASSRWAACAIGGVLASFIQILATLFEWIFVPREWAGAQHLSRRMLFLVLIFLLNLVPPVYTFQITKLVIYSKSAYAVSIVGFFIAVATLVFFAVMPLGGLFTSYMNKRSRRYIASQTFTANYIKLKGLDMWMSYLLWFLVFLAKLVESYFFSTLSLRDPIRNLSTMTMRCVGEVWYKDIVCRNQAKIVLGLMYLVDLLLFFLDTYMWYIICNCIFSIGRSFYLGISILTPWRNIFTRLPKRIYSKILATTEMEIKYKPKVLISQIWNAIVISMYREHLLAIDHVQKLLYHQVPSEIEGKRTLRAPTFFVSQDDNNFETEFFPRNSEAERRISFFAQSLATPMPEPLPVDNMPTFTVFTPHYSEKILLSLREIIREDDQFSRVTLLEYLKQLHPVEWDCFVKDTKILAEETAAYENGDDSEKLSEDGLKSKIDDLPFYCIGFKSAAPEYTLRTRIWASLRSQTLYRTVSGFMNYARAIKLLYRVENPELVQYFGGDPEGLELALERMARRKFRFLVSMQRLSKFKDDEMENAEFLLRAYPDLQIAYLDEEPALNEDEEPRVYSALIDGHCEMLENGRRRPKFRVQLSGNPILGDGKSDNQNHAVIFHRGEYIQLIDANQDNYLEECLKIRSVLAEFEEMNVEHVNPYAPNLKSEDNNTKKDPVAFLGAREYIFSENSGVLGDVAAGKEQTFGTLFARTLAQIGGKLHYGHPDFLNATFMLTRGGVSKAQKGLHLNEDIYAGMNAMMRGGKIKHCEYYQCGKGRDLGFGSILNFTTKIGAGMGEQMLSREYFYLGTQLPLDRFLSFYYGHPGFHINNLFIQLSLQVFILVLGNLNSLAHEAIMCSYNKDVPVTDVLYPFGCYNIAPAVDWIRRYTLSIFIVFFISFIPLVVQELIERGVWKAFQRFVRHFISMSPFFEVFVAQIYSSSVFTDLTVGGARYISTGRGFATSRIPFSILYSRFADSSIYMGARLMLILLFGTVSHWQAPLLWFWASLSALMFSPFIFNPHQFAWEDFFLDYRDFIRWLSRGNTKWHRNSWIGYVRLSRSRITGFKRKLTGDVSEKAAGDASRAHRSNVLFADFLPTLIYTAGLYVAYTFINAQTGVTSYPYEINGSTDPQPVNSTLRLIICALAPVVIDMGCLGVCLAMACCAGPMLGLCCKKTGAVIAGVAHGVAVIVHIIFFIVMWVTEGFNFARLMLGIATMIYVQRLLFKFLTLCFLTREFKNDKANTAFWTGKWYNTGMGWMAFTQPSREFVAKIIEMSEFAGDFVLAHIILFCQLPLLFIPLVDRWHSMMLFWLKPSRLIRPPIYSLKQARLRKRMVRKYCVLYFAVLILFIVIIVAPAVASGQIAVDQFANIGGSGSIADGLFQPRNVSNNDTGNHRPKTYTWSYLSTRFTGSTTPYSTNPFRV

Row | Compound | MIC (Candida albicans [1]) [µg/mL] | inhibition [2] [%] | ED50 (Candida albicans [3]) [mg/kg]
1 | CCCCc1ccc(COc2ccc(C(=O)N[C@H]3C[C@@H](O)[C@@H](O)NC(=O)[C@@H]4[C@@H](O)[C@@H](C)CN4C(=O)[C@H]([C@@H](C)O)NC(=O)[C@H]([C@H](O)[C@@H](O)c4ccc(O)cc4)NC(=O)[C@@H]4C[C@@H](O)CN4C(=O)[C@H]([C@@H](C)O)NC3=O)cc2)cc1 (X10-[Orn(4R-OH,5R-OH)]T[Hyp][hTyr(3S-OH,4S-OH)]T[Pro(3S-OH,4S-Me)]; lactam 1-C) | 0.156 (≈ 0.147 µM) | 68.9 | 6.7
2 | CCC(CC)COc1ccc(-c2ccc(C(=O)N[C@H]3C[C@@H](O)[C@@H](O)NC(=O)[C@@H]4[C@@H](O)[C@@H](C)CN4C(=O)[C@H]([C@@H](C)O)NC(=O)[C@H]([C@H](O)[C@@H](O)c4ccc(O)cc4)NC(=O)[C@@H]4C[C@@H](O)CN4C(=O)[C@H]([C@@H](C)O)NC3=O)cc2)cc1 (X11-[Orn(4R-OH,5R-OH)]T[Hyp][hTyr(3S-OH,4S-OH)]T[Pro(3S-OH,4S-Me)]; lactam 1-C) | 0.039 (≈ 0.0362 µM) | – | 4.6
3 | CCCCCCCCCCOCCOc1ccc(C(=O)N[C@H]2C[C@@H](O)[C@@H](O)NC(=O)[C@@H]3[C@@H](O)[C@@H](C)CN3C(=O)[C@H]([C@@H](C)O)NC(=O)[C@H]([C@H](O)[C@@H](O)c3ccc(O)cc3)NC(=O)[C@@H]3C[C@@H](O)CN3C(=O)[C@H]([C@@H](C)O)NC2=O)cc1 (X12-[Orn(4R-OH,5R-OH)]T[Hyp][hTyr(3S-OH,4S-OH)]T[Pro(3S-OH,4S-Me)]; lactam 1-C) | 0.625 (≈ 0.567 µM) | 71.4 | 9.5
4 | C[C@@H](O)[C@@H]1NC(=O)[C@H]([C@H](O)[C@@H](O)c2ccc(O)cc2)NC(=O)[C@@H]2C[C@@H](O)CN2C(=O)[C@H]([C@@H](C)O)NC(=O)[C@@H](NC(=O)CCCCCCCCCCOc2ccc(-c3ccccc3)cc2)C[C@@H](O)[C@@H](O)NC(=O)[C@@H]2[C@@H](O)[C@@H](C)CN2C1=O (X13-[Orn(4R-OH,5R-OH)]T[Hyp][hTyr(3S-OH,4S-OH)]T[Pro(3S-OH,4S-Me)]; lactam 1-C) | 0.02 (≈ 0.0176 µM) | 80.2 | 7.4
5 | CCCCCCOc1ccc2cc(C(=O)N[C@H]3C[C@@H](O)[C@@H](O)NC(=O)[C@@H]4[C@@H](O)[C@@H](C)CN4C(=O)[C@H]([C@@H](C)O)NC(=O)[C@H]([C@H](O)[C@@H](O)c4ccc(O)cc4)NC(=O)[C@@H]4C[C@@H](O)CN4C(=O)[C@H]([C@@H](C)O)NC3=O)ccc2c1 (X15-[Orn(4R-OH,5R-OH)]T[Hyp][hTyr(3S-OH,4S-OH)]T[Pro(3S-OH,4S-Me)]; lactam 1-C) | 0.039 (≈ 0.0371 µM) | 77.7 | 2.8
6 | C[C@@H](O)[C@@H]1NC(=O)[C@H]([C@H](O)[C@@H](O)c2ccc(O)cc2)NC(=O)[C@@H]2C[C@@H](O)CN2C(=O)[C@H]([C@@H](C)O)NC(=O)[C@@H](NC(=O)c2ccc(C#Cc3ccc(-c4ccccc4)cc3)cc2)C[C@@H](O)[C@@H](O)NC(=O)[C@@H]2[C@@H](O)[C@@H](C)CN2C1=O (X18-[Orn(4R-OH,5R-OH)]T[Hyp][hTyr(3S-OH,4S-OH)]T[Pro(3S-OH,4S-Me)]; lactam 1-C) | 0.078 (≈ 0.0723 µM) | 78.2 | 1.7
7 | CCCCCCCCOCCOc1ccc(C(=O)N[C@H]2C[C@@H](O)[C@@H](O)NC(=O)[C@@H]3[C@@H](O)[C@@H](C)CN3C(=O)[C@H]([C@@H](C)O)NC(=O)[C@H]([C@H](O)[C@@H](O)c3ccc(O)cc3)NC(=O)[C@@H]3C[C@@H](O)CN3C(=O)[C@H]([C@@H](C)O)NC2=O)cc1 (X19-[Orn(4R-OH,5R-OH)]T[Hyp][hTyr(3S-OH,4S-OH)]T[Pro(3S-OH,4S-Me)]; lactam 1-C) | 2.5 (≈ 2.33 µM) | 54.8 | 4.4
8 | CCCCOc1ccc(-c2ccc(C(=O)N[C@H]3C[C@@H](O)[C@@H](O)NC(=O)[C@@H]4[C@@H](O)[C@@H](C)CN4C(=O)[C@H]([C@@H](C)O)NC(=O)[C@H]([C@H](O)[C@@H](O)c4ccc(O)cc4)NC(=O)[C@@H]4C[C@@H](O)CN4C(=O)[C@H]([C@@H](C)O)NC3=O)cc2)cc1 (X21-[Orn(4R-OH,5R-OH)]T[Hyp][hTyr(3S-OH,4S-OH)]T[Pro(3S-OH,4S-Me)]; lactam 1-C) | 0.078 (≈ 0.0743 µM) | 71.4 | 0.8
9 | C[C@@H](O)[C@@H]1NC(=O)[C@H]([C@H](O)[C@@H](O)c2ccc(O)cc2)NC(=O)[C@@H]2C[C@@H](O)CN2C(=O)[C@H]([C@@H](C)O)NC(=O)[C@@H](NC(=O)c2ccc(-c3ccc(OCC4CCCC4)cc3)cc2)C[C@@H](O)[C@@H](O)NC(=O)[C@@H]2[C@@H](O)[C@@H](C)CN2C1=O (X22-[Orn(4R-OH,5R-OH)]T[Hyp][hTyr(3S-OH,4S-OH)]T[Pro(3S-OH,4S-Me)]; lactam 1-C) | 0.039 (≈ 0.0362 µM) | – | 1.2
10 | C[C@@H](O)[C@@H]1NC(=O)[C@H]([C@H](O)[C@@H](O)c2ccc(O)cc2)NC(=O)[C@@H]2C[C@@H](O)CN2C(=O)[C@H]([C@@H](C)O)NC(=O)[C@@H](NC(=O)CCCCCOc2ccc(-c3ccccc3)cc2)C[C@@H](O)[C@@H](O)NC(=O)[C@@H]2[C@@H](O)[C@@H](C)CN2C1=O (X23-[Orn(4R-OH,5R-OH)]T[Hyp][hTyr(3S-OH,4S-OH)]T[Pro(3S-OH,4S-Me)]; lactam 1-C) | 1.25 (≈ 1.17 µM) | 69.1 | –
11 | CCCCC(Oc1ccc(-c2ccccc2)cc1)C(=O)N[C@H]1C[C@@H](O)[C@@H](O)NC(=O)[C@@H]2[C@@H](O)[C@@H](C)CN2C(=O)[C@H]([C@@H](C)O)NC(=O)[C@H]([C@H](O)[C@@H](O)c2ccc(O)cc2)NC(=O)[C@@H]2C[C@@H](O)CN2C(=O)[C@H]([C@@H](C)O)NC1=O (stereo partly drawn) (X24-[Orn(4R-OH,5R-OH)]T[Hyp][hTyr(3S-OH,4S-OH)]T[Pro(3S-OH,4S-Me)]; lactam 1-C) | 80 (≈ 75.2 µM) | 55.1 | –
12 | CCCCCCCCCCCCC(Oc1ccc(-c2ccccc2)cc1)C(=O)N[C@H]1C[C@@H](O)[C@@H](O)NC(=O)[C@@H]2[C@@H](O)[C@@H](C)CN2C(=O)[C@H]([C@@H](C)O)NC(=O)[C@H]([C@H](O)[C@@H](O)c2ccc(O)cc2)NC(=O)[C@@H]2C[C@@H](O)CN2C(=O)[C@H]([C@@H](C)O)NC1=O (stereo partly drawn) (X25-[Orn(4R-OH,5R-OH)]T[Hyp][hTyr(3S-OH,4S-OH)]T[Pro(3S-OH,4S-Me)]; lactam 1-C) | 0.312 (≈ 0.265 µM) | 83 | –
13 | CCCCOc1ccc(Cc2ccc(C(=O)N[C@H]3C[C@@H](O)[C@@H](O)NC(=O)[C@@H]4[C@@H](O)[C@@H](C)CN4C(=O)[C@H]([C@@H](C)O)NC(=O)[C@H]([C@H](O)[C@@H](O)c4ccc(O)cc4)NC(=O)[C@@H]4C[C@@H](O)CN4C(=O)[C@H]([C@@H](C)O)NC3=O)cc2)cc1 (X26-[Orn(4R-OH,5R-OH)]T[Hyp][hTyr(3S-OH,4S-OH)]T[Pro(3S-OH,4S-Me)]; lactam 1-C) | > 20 | 43.4 | –
14 | CCCCCCCCCCOc1cc2ccccc2cc1C(=O)N[C@H]1C[C@@H](O)[C@@H](O)NC(=O)[C@@H]2[C@@H](O)[C@@H](C)CN2C(=O)[C@H]([C@@H](C)O)NC(=O)[C@H]([C@H](O)[C@@H](O)c2ccc(O)cc2)NC(=O)[C@@H]2C[C@@H](O)CN2C(=O)[C@H]([C@@H](C)O)NC1=O (X27-[Orn(4R-OH,5R-OH)]T[Hyp][hTyr(3S-OH,4S-OH)]T[Pro(3S-OH,4S-Me)]; lactam 1-C) | 20 (≈ 18 µM) | 40.6 | –
15 | CCCCOc1ccc(Oc2ccc(C(=O)N[C@H]3C[C@@H](O)[C@@H](O)NC(=O)[C@@H]4[C@@H](O)[C@@H](C)CN4C(=O)[C@H]([C@@H](C)O)NC(=O)[C@H]([C@H](O)[C@@H](O)c4ccc(O)cc4)NC(=O)[C@@H]4C[C@@H](O)CN4C(=O)[C@H]([C@@H](C)O)NC3=O)cc2)cc1 (X28-[Orn(4R-OH,5R-OH)]T[Hyp][hTyr(3S-OH,4S-OH)]T[Pro(3S-OH,4S-Me)]; lactam 1-C) | > 20 | 66.7 | –
16 | CCCCCOCCOc1ccc(C(=O)N[C@H]2C[C@@H](O)[C@@H](O)NC(=O)[C@@H]3[C@@H](O)[C@@H](C)CN3C(=O)[C@H]([C@@H](C)O)NC(=O)[C@H]([C@H](O)[C@@H](O)c3ccc(O)cc3)NC(=O)[C@@H]3C[C@@H](O)CN3C(=O)[C@H]([C@@H](C)O)NC2=O)cc1 (X29-[Orn(4R-OH,5R-OH)]T[Hyp][hTyr(3S-OH,4S-OH)]T[Pro(3S-OH,4S-Me)]; lactam 1-C) | > 20 | 17.1 | –
17 | CCCCCCOc1cc2ccccc2cc1C(=O)N[C@H]1C[C@@H](O)[C@@H](O)NC(=O)[C@@H]2[C@@H](O)[C@@H](C)CN2C(=O)[C@H]([C@@H](C)O)NC(=O)[C@H]([C@H](O)[C@@H](O)c2ccc(O)cc2)NC(=O)[C@@H]2C[C@@H](O)CN2C(=O)[C@H]([C@@H](C)O)NC1=O (X30-[Orn(4R-OH,5R-OH)]T[Hyp][hTyr(3S-OH,4S-OH)]T[Pro(3S-OH,4S-Me)]; lactam 1-C) | 20 (≈ 19 µM) | 19.4 | –
